Results taken from ChEMBL document CHEMBL1154751, “Evaluation of di-sansalvamide A derivatives: synthesis, structure-activity relationship, and mechanism of action” (J Med Chem, 2009).

Key:
[1] = Inhibition of HSP90
[2] = Growth inhibition of Pancreatic cancer cells; format: functional, cell-based; conditions: Cancer cell lines
[3] = Cytotoxicity against human K2 O/E cells over expressing tetracycline inducible IP6K2 protein assessed as cell survival; format: functional
Procedure, shortened: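 Stable tetracycline-inducible Myc-IP6K2 HEK293 line. IP6K2 overexpression induced with 1 μg/mL tetracycline for 24 h; wild-type control cells got vehicle alone. Cells then exposed to 25 nM drug or DMSO (no drug) for 48 h. Viability read by CCK-8 assay and expressed relative to control set at 100%.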

[4] = Growth inhibition of human PL45 cells at 5 uM after 24 hrs by [3H]thymidine uptake assay; format: functional; conditions: read-out: GI
[5] = Potency index, ratio of novobiocin IC50 to compound IC50 for HSP90 HSP90
HCT-116 [6] = assay: Growth inhibition of human HCT116 cells at 5 uM after 24 hrs by [3H]thymidine uptake assay; format: functional; conditions: read-out: GI
[7] = Growth inhibition of human PL45 cells at 125 nM after 24 hrs by [3H]thymidine uptake assay; format: functional; conditions: read-out: GI
[8] = Growth inhibition of human WS1 cells at 125 nM after 24 hrs by [3H]thymidine uptake assay; format: functional; conditions: read-out: GI
HCT-116 [9] = assay: Growth inhibition of human HCT116 cells at 50 nM after 24 hrs by [3H]thymidine uptake assay; format: functional; conditions: read-out: GI
[10] = Growth inhibition of human WS1 cells after 24 hrs by [3H]thymidine uptake assay; format: functional, cell-based
[11] = Growth inhibition of human WS1 cells at 1000 nM after 24 hrs by [3H]thymidine uptake assay; format: functional; conditions: read-out: GI
[12] = Growth inhibition of human WS1 cells at 500 nM after 24 hrs by [3H]thymidine uptake assay; format: functional; conditions: read-out: GI
[13] = Growth inhibition of human PL45 cells at 250 nM after 24 hrs by [3H]thymidine uptake assay; format: functional; conditions: read-out: GI
[14] = Growth inhibition of human PL45 cells at 1 nM after 24 hrs by [3H]thymidine uptake assay; format: functional; conditions: read-out: GI
[15] = Growth inhibition of human WS1 cells at 1 nM after 24 hrs by [3H]thymidine uptake assay; format: functional; conditions: read-out: GI
[16] = Growth inhibition of human WS1 cells at 250 nM after 24 hrs by [3H]thymidine uptake assay; format: functional; conditions: read-out: GI
[17] = Growth inhibition of human PL45 cells at 500 nM after 24 hrs by [3H]thymidine uptake assay; format: functional; conditions: read-out: GI
[18] = Growth inhibition of human WS1 cells at 62.5 nM after 24 hrs by [3H]thymidine uptake assay; format: functional; conditions: read-out: GI
HCT-116 [19] = assay: Growth inhibition of human HCT116 cells after 24 hrs by [3H]thymidine uptake assay; format: functional, cell-based
HCT-116 [20] = assay: Growth inhibition of human HCT116 cells at 10 nM after 24 hrs by [3H]thymidine uptake assay; format: functional; conditions: read-out: GI
[21] = Growth inhibition of human PL45 cells at 62.5 nM after 24 hrs by [3H]thymidine uptake assay; format: functional; conditions: read-out: GI
HCT-116 [22] = assay: Growth inhibition of human HCT116 cells at 100 nM after 24 hrs by [3H]thymidine uptake assay; format: functional; conditions: read-out: GI
[23] = Growth inhibition of human PL45 cells at 1000 nM after 24 hrs by [3H]thymidine uptake assay; format: functional; conditions: read-out: GI
[24] = Growth inhibition of human PL45 cells after 24 hrs by [3H]thymidine uptake assay; format: functional, cell-based
HCT-116 [25] = assay: Growth inhibition of human HCT116 cells at 200 nM after 24 hrs by [3H]thymidine uptake assay; format: functional; conditions: read-out: GI
HCT-116 [26] = assay: Growth inhibition of human HCT116 cells at 20 nM after 24 hrs by [3H]thymidine uptake assay; format: functional; conditions: read-out: GI

CO[C@@H]1[C@@H](OC(N)=O)[C@@H](O)[C@H](Oc2ccc3c(O)c(NC(=O)c4ccc(O)c(CC=C(C)C)c4)c(=O)oc3c2C)OC1(C)C [NOVOBIOCIN]
EC50 [1]: 100000 nM

CC(C)C[C@@H]1NC(=O)[C@H](Cc2ccccc2)NC(=O)[C@@H](CC(C)C)NC(=O)[C@@H](C(C)C)NC(=O)[C@H](CC(C)C)NC(=O)[C@H](CC(C)C)NC(=O)[C@H](Cc2ccccc2)NC(=O)[C@@H](CC(C)C)NC(=O)[C@@H](C(C)C)NC(=O)[C@H](CC(C)C)NC1=O
IC50 [2]: 1 nM | Survival [3]: 3% | inhibition of growth at 5 µM [4]: 99% | Ratio IC50 [5]: 50000 | inhibition of growth at 5 µM (HCT-116 [6]): 99% | EC50 [1]: 2 nM

C=CCNC1=C2C[C@@H](C)C[C@H](OC)[C@H](O)[C@@H](C)/C=C(\C)[C@H](OC(N)=O)[C@@H](OC)/C=C\C=C(/C)C(=O)NC(=CC1=O)C2=O [TANESPIMYCIN]
inhibition of growth at 0.125 µM [7]: 99% | inhibition of growth at 0.125 µM [8]: 73.2% | inhibition of growth at 0.05 µM (HCT-116 [9]): 54% | IC50 [10]: 31.8 nM | inhibition of growth at 1 µM [11]: 77.8% | inhibition of growth at 0.5 µM [12]: 76.3% | inhibition of growth at 0.25 µM [13]: 99% | inhibition of growth at 0.001 µM [14]: 11.4% | inhibition of growth at 0.001 µM [15]: 18% | inhibition of growth at 0.25 µM [16]: 66% | inhibition of growth at 0.5 µM [17]: 99% | inhibition of growth at 0.0625 µM [18]: 51.7% | IC50 (HCT-116 [19]): 56.5 nM | inhibition of growth at 0.01 µM (HCT-116 [20]): 0% | inhibition of growth at 0.0625 µM [21]: 98% | inhibition of growth at 0.1 µM (HCT-116 [22]): 72% | inhibition of growth at 1 µM [23]: 99% | IC50 [24]: 7.7 nM | inhibition of growth at 0.2 µM (HCT-116 [25]): 79% | inhibition of growth at 0.02 µM (HCT-116 [26]): 12%

CC(C)C[C@@H]1NC(=O)[C@H](Cc2ccccc2)NC(=O)[C@@H](CC(C)C)NC(=O)[C@@H](C(C)C)NC(=O)[C@@H](CC(C)C)NC(=O)[C@H](CC(C)C)NC(=O)[C@@H](Cc2ccccc2)NC(=O)[C@@H](CC(C)C)NC(=O)[C@@H](C(C)C)NC(=O)[C@H](CC(C)C)NC1=O
inhibition of growth at 5 µM [4]: 15% | inhibition of growth at 5 µM (HCT-116 [6]): 0%
